Experiment [1] has as its target T1, Metabotropic glutamate receptor 1 (Homo sapiens, UniProt Q13255). The experiment is described as follows: Positive allosteric modulatory activity at human mGlu1 receptor expressed in wild type T-Rex293 cells assessed as increase in glutamate-induced calcium mobilization pre-incubated for 2.5 mins before glutamate stimulation for 1 min. It is filed as functional, cell-based. The essentials:
(§1)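 Tetracycline-inducible human mGlu1 WT T-REx-293 cells were induced overnight with 50 ng/mL tetracycline in dialyzed-FBS medium. Cells were loaded with 1.15 μM Fluo-4 AM in HBSS/20 mM HEPES/2.5 mM probenecid for 45 min at 37 °C. Compounds (half-log series in DMSO) were added for 2.5 min, then an EC20 of glutamate for 1 min. Calcium flux was read on Flexstation; ECmax glutamate served as reference. n=3 in triplicate.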
Background: A change in cytosolic calcium serves as a functional read-out for many receptors and channels.
Target sequence in this assay (Q13255 whole entry): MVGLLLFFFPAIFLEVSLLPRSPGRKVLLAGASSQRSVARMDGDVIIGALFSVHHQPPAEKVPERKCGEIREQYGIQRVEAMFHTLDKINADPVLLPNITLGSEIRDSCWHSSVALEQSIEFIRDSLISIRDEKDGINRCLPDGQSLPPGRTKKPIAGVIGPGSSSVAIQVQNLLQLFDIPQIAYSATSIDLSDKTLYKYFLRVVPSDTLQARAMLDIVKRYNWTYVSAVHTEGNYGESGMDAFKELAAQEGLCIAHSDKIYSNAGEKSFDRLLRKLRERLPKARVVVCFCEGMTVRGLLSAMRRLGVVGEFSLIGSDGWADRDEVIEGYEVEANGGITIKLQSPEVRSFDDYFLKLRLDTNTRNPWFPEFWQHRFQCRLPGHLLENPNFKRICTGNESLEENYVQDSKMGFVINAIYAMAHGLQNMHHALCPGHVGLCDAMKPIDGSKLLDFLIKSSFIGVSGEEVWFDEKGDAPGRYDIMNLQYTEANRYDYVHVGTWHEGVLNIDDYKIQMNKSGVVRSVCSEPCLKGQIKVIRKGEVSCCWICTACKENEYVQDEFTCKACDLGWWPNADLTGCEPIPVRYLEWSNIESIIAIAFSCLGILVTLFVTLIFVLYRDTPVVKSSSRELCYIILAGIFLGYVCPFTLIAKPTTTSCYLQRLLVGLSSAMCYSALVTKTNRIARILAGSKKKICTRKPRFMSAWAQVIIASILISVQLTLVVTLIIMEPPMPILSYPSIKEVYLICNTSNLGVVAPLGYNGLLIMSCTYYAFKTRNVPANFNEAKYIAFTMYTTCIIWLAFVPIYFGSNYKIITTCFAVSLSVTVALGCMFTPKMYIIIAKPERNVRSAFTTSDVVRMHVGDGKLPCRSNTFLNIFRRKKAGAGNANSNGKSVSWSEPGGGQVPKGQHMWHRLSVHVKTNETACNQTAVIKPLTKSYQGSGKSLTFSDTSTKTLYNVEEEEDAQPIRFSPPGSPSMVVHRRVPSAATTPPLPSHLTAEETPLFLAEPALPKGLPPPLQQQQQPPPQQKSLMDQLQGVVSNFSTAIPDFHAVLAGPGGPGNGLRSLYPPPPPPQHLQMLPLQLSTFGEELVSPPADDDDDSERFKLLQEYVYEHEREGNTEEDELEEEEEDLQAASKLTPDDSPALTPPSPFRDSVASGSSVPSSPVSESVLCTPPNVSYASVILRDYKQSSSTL

Experiment [2] concerns the target T1, Metabotropic glutamate receptor 1. The experiment is described as follows: Positive allosteric modulatory activity at human mGlu1 receptor expressed in wild type T-Rex293 cells assessed as increase in glutamate-induced calcium mobilization pre-incubated for 2.5 mins before glutamate stimulation for 1 min relative to glutamate alone. It is filed as functional, cell-based. The essentials:
as §1
Target sequence in this assay (Q13255 19-1194 limits assumed): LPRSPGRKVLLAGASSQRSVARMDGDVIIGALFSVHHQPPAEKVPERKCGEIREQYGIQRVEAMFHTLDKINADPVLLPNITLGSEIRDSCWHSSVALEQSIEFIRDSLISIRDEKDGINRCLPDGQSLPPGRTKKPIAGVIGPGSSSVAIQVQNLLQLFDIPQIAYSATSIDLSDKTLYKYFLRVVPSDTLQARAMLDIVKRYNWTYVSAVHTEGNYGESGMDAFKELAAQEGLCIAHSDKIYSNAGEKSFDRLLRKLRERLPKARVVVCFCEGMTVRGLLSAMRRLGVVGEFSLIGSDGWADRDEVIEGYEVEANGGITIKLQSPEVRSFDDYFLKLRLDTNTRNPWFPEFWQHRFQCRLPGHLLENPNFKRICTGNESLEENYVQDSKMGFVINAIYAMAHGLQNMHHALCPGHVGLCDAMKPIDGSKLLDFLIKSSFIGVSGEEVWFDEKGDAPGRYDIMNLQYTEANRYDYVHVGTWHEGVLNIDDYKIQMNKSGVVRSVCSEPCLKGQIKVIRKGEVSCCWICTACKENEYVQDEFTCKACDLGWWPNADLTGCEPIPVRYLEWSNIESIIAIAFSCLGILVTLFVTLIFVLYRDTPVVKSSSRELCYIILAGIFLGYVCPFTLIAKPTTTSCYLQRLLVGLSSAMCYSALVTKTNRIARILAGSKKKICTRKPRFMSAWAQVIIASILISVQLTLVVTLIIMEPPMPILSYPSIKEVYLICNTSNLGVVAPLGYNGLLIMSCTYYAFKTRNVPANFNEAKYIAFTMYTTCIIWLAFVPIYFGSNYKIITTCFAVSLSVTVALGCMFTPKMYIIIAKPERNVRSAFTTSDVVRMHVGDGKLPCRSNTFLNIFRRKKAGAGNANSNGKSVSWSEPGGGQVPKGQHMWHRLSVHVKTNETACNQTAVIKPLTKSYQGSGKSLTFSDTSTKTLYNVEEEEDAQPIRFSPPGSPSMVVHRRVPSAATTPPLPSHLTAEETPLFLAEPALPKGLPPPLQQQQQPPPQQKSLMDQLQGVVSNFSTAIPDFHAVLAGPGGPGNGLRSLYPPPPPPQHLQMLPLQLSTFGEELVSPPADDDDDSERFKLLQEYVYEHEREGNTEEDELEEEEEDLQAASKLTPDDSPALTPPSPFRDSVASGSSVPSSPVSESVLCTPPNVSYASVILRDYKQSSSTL

On to `Cc1ccoc1C(=O)Nc1ccc(N2Cc3c(Cl)cccc3C2=O)cc1`, for which, in experiment [1] (read-out: EC50), the EC50 turned out to be 0.245 µM. The %max in experiment [2] was determined as 99%.

Consider `Cc1ccoc1C(=O)Nc1ccc(N2CCc3ccccc32)c(Cl)c1`, for which the EC50 in experiment [1] (read-out: EC50) was determined as 5.71 µM. For the same molecule, the %max in experiment [2] was 82%.

Consider `O=C(Nc1ccc(N2Cc3c(Cl)cccc3C2=O)c(Cl)c1)c1ncccc1Cl`, for which the EC50 in experiment [1] (read-out: EC50) is 1.27 µM. The %max in experiment [2] was 93%.

On to `Cc1cccnc1C(=O)Nc1ccc(N2Cc3c(Cl)cccc3C2=O)c(Cl)c1`, for which the EC50 in experiment [1] (read-out: EC50) was 1.36 µM; in experiment [1] (read-out: pEC50 (converted)) it was 1.45 µM. Further, the %max in experiment [2] was 97%.

With `Cc1ccoc1C(=O)Nc1ccc(N2C(=O)Cc3ccccc32)c(Cl)c1`, the EC50 in experiment [1] (read-out: EC50) is above 10 µM.

Consider `Cc1ccoc1C(=O)Nc1ccc(N2C(=O)[C@H]3CCCC[C@H]3C2=O)c(Cl)c1`, for which the EC50 in experiment [1] (read-out: EC50) was above 10 µM.

`Cc1ccoc1C(=O)Nc1ccc(N2Cc3ccccc3C2)c(Cl)c1`: the EC50 in experiment [1] (read-out: EC50) was 1.76 µM. Further, the %max in experiment [2] worked out at 95%.

Consider `Cc1ccoc1C(=O)Nc1ccc(N2CCOc3ncccc32)c(Cl)c1`, for which, in experiment [1] (read-out: EC50), the EC50 was 2.61 µM. Moreover, the %max in experiment [2] turned out to be 93%.

With `Cc1ccoc1C(=O)Nc1ccc(N2Cc3c(Cl)cccc3C2=O)cc1F`, the EC50 in experiment [1] (read-out: EC50) stood at 1.26 µM. Also, the %max in experiment [2] came out at 86%.

As for `Cc1ccoc1C(=O)Nc1ccc(NC(=O)c2ccccc2)c(Cl)c1`, the EC50 in experiment [1] (read-out: EC50) is above 10 µM.

Regarding `O=C(Nc1ccc(N2Cc3ccccc3C2=O)c(Cl)c1)c1ncccc1Cl`, the EC50 in experiment [1] (read-out: EC50) is above 10 µM.

As for `Cc1scnc1C(=O)Nc1ccc(N2Cc3c(Cl)cccc3C2=O)c(Cl)c1`, the EC50 in experiment [1] (read-out: EC50) came to 0.954 µM. Also, the %max in experiment [2] was determined as 66%.

`Cc1ccoc1C(=O)Nc1ccc(N2CCc3ccccc3C2)c(Cl)c1`: the EC50 in experiment [1] (read-out: EC50) is 2.47 µM; in experiment [1] (read-out: pEC50 (converted)) it was 1.32 µM. The %max in experiment [2] was 107%.

On to `Cc1scnc1C(=O)Nc1ccc(N2Cc3ccccc3C2=O)c(Cl)c1`, for which the EC50 in experiment [1] (read-out: EC50) is above 10 µM. Besides, the %max in experiment [2] worked out at 33%.

Consider `Cc1cccnc1C(=O)Nc1ccc(N2Cc3ccccc3C2=O)c(Cl)c1`, for which the EC50 in experiment [1] (read-out: EC50) was above 10 µM.

Take `Cc1ccoc1C(=O)Nc1ccc(N2Cc3ccccc3C2=O)c(Cl)c1Cl`: the EC50 in experiment [1] (read-out: EC50) was above 10 µM.

Consider `Cc1ccoc1C(=O)Nc1ccc(N2C(=O)Cc3ccccc3CC2=O)c(Cl)c1`, for which the EC50 in experiment [1] (read-out: EC50) is 3.5 µM; in experiment [1] (read-out: pEC50 (converted)), 3.63 µM. For the same molecule, the %max in experiment [2] stood at 95%.

Turning to `Cc1ccoc1C(=O)Nc1ccc(N2Cc3cccc(Cl)c3C2=O)c(Cl)c1Cl`, the EC50 in experiment [1] (read-out: EC50) is 6.52 µM; in experiment [1] (read-out: pEC50 (converted)) it was 6.61 µM. The %max in experiment [2] is 81%.

Take `Cc1ccoc1C(=O)Nc1ccc(N2Cc3c(Cl)cccc3C2=O)c(Cl)c1Cl`: the EC50 in experiment [1] (read-out: EC50) is above 10 µM.

As for `O=C(Nc1ccc(N2Cc3cccc(Cl)c3C2=O)c(Cl)c1)c1ncccc1Cl`, the EC50 in experiment [1] (read-out: EC50) is above 10 µM. In experiment [2], the %max stood at 51%.

As for `Cc1ccoc1C(=O)Nc1ccc(N2Cc3cccc(Cl)c3C2=O)cc1F`, in experiment [1] (read-out: EC50), the EC50 is above 10 µM.

Turning to `Cc1ccoc1C(=O)Nc1ccc(N2Cc3ccccc3C2=O)cc1`, in experiment [1] (read-out: EC50), the EC50 came to 1.56 µM. For the same molecule, the %max in experiment [2] is 94%.

With `Cc1ccoc1C(=O)Nc1ccc(N2CCOc3ccccc32)c(Cl)c1`, the EC50 in experiment [1] (read-out: EC50) turned out to be 3.62 µM. Moreover, in experiment [2], the %max was 99%.

As for `Cc1ccoc1C(=O)Nc1ccc(NC(=O)c2ccccc2C(=O)O)c(Cl)c1`, the EC50 in experiment [1] (read-out: EC50) amounted to 0.93 µM. In addition, in experiment [2], the %max was found to be 108%.

On to `Cc1scnc1C(=O)Nc1ccc(N2Cc3cccc(Cl)c3C2=O)c(Cl)c1`, for which the values for the EC50 in experiment [1] (read-out: EC50) and in experiment [1] (read-out: pEC50 (converted)) were 4.69 µM and 4.79 µM, respectively. For the same molecule, in experiment [2], the %max was determined as 69%.

Consider `Cc1ccoc1C(=O)Nc1ccc(N2Cc3cccc(Cl)c3C2=O)cc1`, for which the EC50 in experiment [1] (read-out: EC50) was 0.353 µM. For the same molecule, in experiment [2], the %max turned out to be 101%.

Consider `Cc1ccoc1C(=O)Nc1ccc(N2CCc3ccccc3C2=O)c(Cl)c1`, for which the EC50 in experiment [1] (read-out: EC50) worked out at 0.781 µM. For the same molecule, the %max in experiment [2] is 94%.

Turning to `Cc1ccoc1C(=O)Nc1ccc(N2C(=O)[C@@H]3CCCC[C@H]3C2=O)c(Cl)c1` (relative stereo), the EC50 in experiment [1] (read-out: EC50) is above 10 µM.

Turning to `Cc1ccoc1C(=O)Nc1ccc(N2Cc3ccccc3C2=O)cc1F`, the EC50 in experiment [1] (read-out: EC50) is above 10 µM.

For the origin of these results see ChEMBL document CHEMBL3785002, “Lead optimization of the VU0486321 series of mGlu1 PAMs. Part 3. Engineering plasma stability by discovery and optimization of isoindolinone analogs” (Bioorg Med Chem Lett, 2016).
